≈ marks a conversion by molar mass, not a printed value.

Common to all, as to format: functional
Assay [1] relates to KB. Put plainly: In vitro inhibitory activity against growth of KB cells derived from human epidermoid carcinoma of the mouth. The note with it: for IC50: Homo sapiens, KB, read-out: ID50 (the source's name). In a few lines: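 KB human epidermoid carcinoma cells grown at 37 °C in 5% CO2–95% air and seeded at 2100 cells/cm². After 24 h the medium was changed and graded drug (0.3–100 µg/mL) added, two dishes per concentration. After 48 h of exposure, cells were trypsinized and counted by Coulter counter. IC50 was read from a plot of log concentration vs. growth rate (% of control).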

Assay [2] concerns Mus musculus. Put plainly: In vivo antitumor activity was measured in mice (P388 leukemia) at dose 100 mg/kg after intraperitoneal administration. In a few lines:
(§1)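 Groups of six CDF1 mice were inoculated ip with 10⁶ P388 leukemia cells. Ip drug dosing began 24 h later, given once daily for 1 and 5 days. %T/C = median survival time of the treated group ÷ median survival time of the tumor control group × 100.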

Assay [3] has as its system Mus musculus. Put plainly: In vivo antitumor activity was measured in mice (P388 leukemia) at dose 400 mg/kg after intraperitoneal administration. In a few lines:
as §1

Assay [4] deals with Mus musculus. Put plainly: In vivo antitumor activity was measured in mice (P388 leukemia) at dose 200 mg/kg after intraperitoneal administration. An outline of the steps:
as §1

For assay [5], the system named is Mus musculus. Put plainly: In vivo antitumor activity was measured in mice (P388 leukemia) at dose 50 mg/kg after intraperitoneal administration. In a few lines:
as §1

Assay [6] deals with Mus musculus. Put plainly: In vivo antitumor activity was measured in mice (P388 leukemia) at dose 5 mg/kg after intraperitoneal administration. An outline of the steps: as §1
Assay [7] deals with Mus musculus. Put plainly: In vivo antitumor activity was measured in mice (P388 leukemia) at dose 10 mg/kg after intraperitoneal administration. In a few lines: as §1
For assay [8], the system named is Mus musculus. Put plainly: In vivo antitumor activity was measured in mice (P388 leukemia) at dose 2.5 mg/kg after intraperitoneal administration. An outline of the steps:
as §1

The subject of assay [9] is Mus musculus. Put plainly: In vivo antitumor activity was measured in mice (P388 leukemia) at dose 20 mg/kg after intraperitoneal administration. In a few lines:
as §1

For assay [10], the system named is Mus musculus. Put plainly: In vivo antitumor activity was measured in mice (P388 leukemia) at dose 0.6 mg/kg after intraperitoneal administration. In a few lines: as §1
Assay [11] deals with Mus musculus. Put plainly: IIn vivo %T/C was measured in mice (P388 leukemia) at dose 10 mg/kg after intraperitoneal administration. An outline of the steps: as §1
For assay [12], the system named is Mus musculus. Put plainly: In vivo antitumor activity was measured in mice (P388 leukemia) at dose 1.3 mg/kg after intraperitoneal administration. In a few lines:
as §1

Assay [13] has as its system Mus musculus. Put plainly: In vivo antitumor activity was measured in mice (P388 leukemia) at dose 0.3 mg/kg after intraperitoneal administration. In a few lines: as §1
Assay [14] deals with Mus musculus. Put plainly: In vivo antitumor activity was measured in mice (P388 leukemia) at dose 0.5 mg/kg after intraperitoneal administration. In a few lines: as §1
Assay [15] relates to Mus musculus. Put plainly: In vivo antitumor activity was measured in mice (P388 leukemia) at dose 1 mg/kg after intraperitoneal administration. In a few lines:
as §1

Assay [16] concerns Mus musculus. Put plainly: In vivo antitumor activity was measured in mice (P388 leukemia)at dose 100 mg/kg after intraperitoneal administration. In a few lines: (§2)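 Groups of six CDF1 mice inoculated ip with 10⁶ P388 leukemia cells; ip drug treatment begun 24 h after inoculation, listed dose given once a day for 1 and 5 days. Endpoint: median survival time of treated group divided by that of tumor controls ×100 (% T/C).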

Assay [17] has as its system Mus musculus. Put plainly: In vivo antitumor activity was measured in mice (P388 leukemia)at dose 200 mg/kg after intraperitoneal administration. In a few lines:
as §2

In general, T/C refers to the result in the treated group divided by that in the control group, in per cent. Consider `CC(C)c1ccc(C(c2ccccc2)c2ccccc2)c(O)c(=O)c1`, for which, in assay [1], the ID50 turned out to be 4200 nM and the IC50 was determined as 1.4 µg/mL (≈ 4.24 µM). Besides, the T/C in assay [2] is reported as 119%.
For the compound `CCOC(c1ccc(OC)cc1)c1ccc(C(C)C)cc(=O)c1O` (stereo not given), in assay [1], the ID50 came to 1500 nM. Also, in [1], the IC50 is 0.5 µg/mL (≈ 1.52 µM). Further, the T/C is reported as 140% in [3] and 128% in assay [4].
In [1], `CCOC(c1ccc(Cl)cc1)c1ccc(C(C)C)cc(=O)c1O` (stereo not given) returned an ID50 of 900 nM. For the same compound, in assay [1], the IC50 is 0.3 µg/mL (≈ 0.901 µM). For the same compound, the T/C in assay [2] stood at 99%; in assay [3], 0%; in [4] it was 109%.
In the case of `CCOC(/C=C/c1ccccc1)c1ccc(C(C)C)cc(=O)c1O` (stereo not given), the T/C stood at 112% in assay [2], 0% in assay [3] and 100% in assay [4].
In [1], `COc1cc(C(C)C)ccc(C2OCCc3ccccc32)c1=O` (stereo not given) had an ID50 of 93000 nM. The IC50 in assay [1] amounted to 29 µg/mL (≈ 93.4 µM). Further, the T/C in assay [2] worked out at 92%; in assay [3], 98%; in assay [4] it was 94%.
In assay [1], `COc1cc(C(C)C)cccc1=O` displayed an ID50 of 278000 nM. In addition, the IC50 in assay [1] is 49.5 µg/mL (≈ 278 µM). For the same compound, the T/C in [2] was 108%; in [5] it was 106%; in assay [4], 0%.
Consider `Cc1ccc(C(c2ccc(C(C)C)cc(=O)c2O)c2ccc(C(C)C)cc(=O)c2O)cc1`, for which, in assay [1], the ID50 stood at 3400 nM and the IC50 came out at 1.5 µg/mL (≈ 3.48 µM). The T/C in assay [6] stood at 147%.
In the case of `COc1ccc(C(c2ccc(C(C)C)cc(=O)c2O)c2ccc(C(C)C)cc(=O)c2O)cc1OC`, the ID50 in [1] is 600 nM. The IC50 in [1] turned out to be 0.3 µg/mL (≈ 0.629 µM). Moreover, the T/C is 158% in assay [7], 137% in assay [8] and 156% in assay [6].
`CCOC(c1ccccc1)c1ccc(C(C)C)cc(=O)c1O` (stereo not given) had an ID50 in [1] of 1000 nM. The IC50 in assay [1] turned out to be 0.3 µg/mL (≈ 1.01 µM). In addition, the T/C came to 102% in assay [2] and 0% in assay [3].
With `COc1c(C2OCCc3ccccc32)ccc(C(C)C)cc1=O` (stereo not given), the ID50 in assay [1] is 58000 nM. The IC50 in assay [1] was 18 µg/mL (≈ 58 µM). Further, the T/C in [2] amounted to 93%; in assay [3] it was 98%; in assay [4], 88%.
Regarding `CC(C)c1ccc(C(c2ccc(Cl)cc2)c2ccc(C(C)C)cc(=O)c2O)c(O)c(=O)c1`, in [1], the ID50 came out at 4400 nM and the IC50 was 2 µg/mL (≈ 4.43 µM). The T/C in assay [6] was found to be 141%.
As for `Cc1ccccc1C(c1ccc(C(C)C)cc(=O)c1O)c1ccc(C(C)C)cc(=O)c1O`, the T/C turned out to be 137% in [8], 158% in [9] and 156% in [6].
In turn, `O=c1ccccc(C2OCCc3ccccc32)c1O` (stereo not given) had an ID50 in [1] of 1600 nM. For the same compound, the IC50 in assay [1] was found to be 0.5 µg/mL (≈ 1.97 µM). For the same compound, the T/C amounted to 104% in assay [2], 0% in [3] and 96% in [4].
In the case of `COc1ccc(C(c2ccc(C(C)C)cc(=O)c2O)c2ccc(C(C)C)cc(=O)c2O)cc1`, in assay [1], the ID50 came out at 1100 nM. Moreover, in [1], the IC50 was determined as 0.5 µg/mL (≈ 1.12 µM). The T/C in assay [10] is on record as 127%; in assay [8] it was 134%.
For the compound `COc1ccc(C(c2cc(C(C)C)ccc(=O)c2O)c2cc(C(C)C)ccc(=O)c2O)cc1`, in [1], the ID50 is 600 nM and the IC50 was 0.3 µg/mL (≈ 0.672 µM). The T/C in assay [6] is 156%.
Consider `CC(C)c1ccc(Cc2ccccc2)c(O)c(=O)c1`, for which, in assay [1], the ID50 was 2000 nM and the IC50 came to 0.5 µg/mL (≈ 1.97 µM). In assay [2], this compound came in with a T/C of 94%. The T/C in assay [3] worked out at 88%.
In assay [1], `COc1cccc(C(c2ccc(C(C)C)cc(=O)c2O)c2ccc(C(C)C)cc(=O)c2O)c1` came in with an ID50 of 2400 nM. In assay [1], the IC50 amounted to 1.1 µg/mL (≈ 2.46 µM). For the same compound, the values for the T/C in assay [7], in assay [8] and in [6] were 134%, 142% and 134%, respectively.
`COc1ccccc1C(c1ccc(C(C)C)cc(=O)c1O)c1ccc(C(C)C)cc(=O)c1O`: the values for the T/C in [9], in assay [6] and in assay [11] were 0%, 151% and 162%, respectively.
`C/C=C/C(OCC)c1ccc(C(C)C)cc(=O)c1O` (stereo not given) displayed an ID50 in assay [1] of 4500 nM. For the same compound, the IC50 in assay [1] turned out to be 1.2 µg/mL (≈ 4.57 µM). Besides, the T/C in [2] is 101%; in [3], 115%; in [4] it was 116%.
Turning to `CCOC(c1ccc(C)cc1)c1ccc(C(C)C)cc(=O)c1O` (stereo not given), in [1], the ID50 came out at 9900 nM and the IC50 is 6.2 µg/mL (≈ 19.8 µM). In [2], this compound yielded a T/C of 105%. In assay [4], the T/C is given as 105%.
In the case of `CCOC(c1ccc(N(C)C)cc1)c1ccc(C(C)C)cc(=O)c1O` (stereo not given), in assay [1], the ID50 was determined as 1700 nM and the IC50 came to 0.6 µg/mL (≈ 1.76 µM). The compound further had a T/C in [3] of 0%. In assay [4], this compound displayed a T/C of 128%.
Take `CC(C)c1ccc(C(c2ccc(N(C)C)cc2)c2ccc(C(C)C)cc(=O)c2O)c(O)c(=O)c1`: in assay [1], the ID50 was determined as 1500 nM and the IC50 was 0.7 µg/mL (≈ 1.52 µM). Besides, the T/C in [7] stood at 177%. In addition, the T/C in assay [6] came out at 173%.
With `CC(C)c1ccc(C2OCCc3ccccc32)c(O)c(=O)c1` (stereo not given), the ID50 in assay [1] is 1700 nM. In addition, the IC50 in assay [1] amounted to 0.5 µg/mL (≈ 1.69 µM). The T/C in [2] was 127%; in assay [3], 108%; in assay [5], 128%; in assay [4] it was 126%.
In assay [1], `CC(C)c1ccc(C(c2ccccc2)c2ccc(C(C)C)cc(=O)c2O)c(O)c(=O)c1` had an ID50 of 700 nM. For the same compound, in [1], the IC50 was 0.3 µg/mL (≈ 0.72 µM). The T/C is given as 132% in assay [12] and 150% in assay [8].
`COc1cc2c(c(OC)c1OC)-c1ccc(OC)c(=O)cc1[C@@H](NC(C)=O)CC2` [COLCHICINE] registered an ID50 in assay [1] of 6000 nM. Further, the IC50 in assay [1] was found to be 2.2 µg/mL (≈ 5.51 µM). For the same compound, the T/C in [13] worked out at 142%; in assay [14] it was 160%; in [15], 166%.
`CC(C)c1cccc(=O)c(O)c1` [HINOKITIOL] came in with an ID50 in assay [1] of 3600 nM. For the same compound, the IC50 in [1] was found to be 0.5 µg/mL (≈ 3.04 µM). The T/C in assay [3] is on record as 0%; in assay [5] it was 103%; in assay [16], 100%; in [17] it was 62%.
